Assay results as given in ChEMBL document CHEMBL1135420, “Mode of action of 4-hydroxyphenylpyruvate dioxygenase inhibition by triketone-type inhibitors” (J Med Chem, 2002).

Molecular target: 4-hydroxyphenylpyruvate dioxygenase (Sus scrofa, UniProt Q02110)
Assay: Inhibition of pig liver 4-Hydroxyphenylpyruvate dioxygenase (4-HPPD) enzyme
In short: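 Spectrophotometric enol borate assay. Mixture: potassium phosphate/borate buffer (0.42 M H₃BO₃ brought to pH 6.2 with 0.17 M Na₃PO₄), 4-hydroxyphenylpyruvic acid (1.8 mM stock), reduced dichlorophenolindophenol with glutathione, and phenylpyruvate tautomerase. Equilibrated about 15 min at 308 nm, then enzyme added with varying inhibitor concentrations. Absorbance decrease at 308 nm followed for 15 min. IC50 from fit to v_i = v₀/(1+[I]/IC50).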

Chain of 4-hydroxyphenylpyruvate dioxygenase (Q02110 whole entry): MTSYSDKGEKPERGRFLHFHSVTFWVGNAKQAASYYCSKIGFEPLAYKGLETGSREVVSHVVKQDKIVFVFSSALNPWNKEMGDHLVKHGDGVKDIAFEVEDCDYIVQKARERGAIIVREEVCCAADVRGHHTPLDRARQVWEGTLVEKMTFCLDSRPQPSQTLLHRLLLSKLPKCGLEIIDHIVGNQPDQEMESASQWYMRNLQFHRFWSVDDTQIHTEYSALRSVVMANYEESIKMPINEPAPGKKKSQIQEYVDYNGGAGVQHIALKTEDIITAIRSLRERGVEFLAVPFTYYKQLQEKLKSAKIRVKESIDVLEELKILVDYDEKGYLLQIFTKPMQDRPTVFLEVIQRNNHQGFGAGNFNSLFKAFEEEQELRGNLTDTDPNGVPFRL

An IC50 of 126 µM was found for `O=C1CCCC(O)=C1Cc1ccccc1[N+](=O)[O-]` in this work.

An IC50 of 50 µM was found for `O=C1CCCC(=O)C1=C(NO)c1ccccc1[N+](=O)[O-]` in this work.

An IC50 of 60 µM was found for `O=C1CCCC(=O)N1C(=O)c1ccccc1[N+](=O)[O-]` in this work.

An IC50 of 0.16 µM was found for `O=C1CCCC(=O)C1=C(O)c1ccccc1[N+](=O)[O-]` in this work.

An IC50 of 250 µM was found for `O=C1CCCC(=O)N1Cc1ccccc1[N+](=O)[O-]` in this work.

An IC50 of 52 µM was found for `COC1=C(C(=O)c2ccccc2[N+](=O)[O-])C(=O)CCC1` in this work.

An IC50 of 0.53 µM was found for `O=C1CCC=C(Cl)/C1=C(/O)c1ccccc1[N+](=O)[O-]` in this work.

An IC50 of 64 µM was found for `O=C1CCCC(Cl)=C1C(=O)c1ccccc1[N+](=O)[O-]` in this work.

An IC50 of 0.7 µM was found for `O=C1CCCC/C1=C(/O)c1ccccc1[N+](=O)[O-]` in this work.
